Results reported in ChEMBL document CHEMBL3779813, “Design, synthesis, topoisomerase I & II inhibitory activity, antiproliferative activity, and structure-activity relationship study of pyrazoline derivatives: An ATP-competitive human topoisomerase IIα catalytic inhibitor” (Bioorg Med Chem, 2016).
Structures can show the parent of a compound that is named as a salt. The source made the active and inactive calls. No cut-off for these calls is given here.

Key:
[1] = Antiproliferative activity against human HCT15 cells after 72 hrs by CCK8 assay; assay type: functional, cell-based; settings: HCT-15, 72 h
Summary of the method: (§1)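 Cells grown in RPMI 1640 with 10% FBS and 1% penicillin, 37 °C, 5% CO2. Seeded at 10^4 cells/well, 24 h at 37 °C, then compound for 72 h. CCK-8 (mitochondrial dehydrogenase) added, 4 h at 37 °C, absorbance read at 450 nm; IC50 derived. Compound stocks 20 mM in DMSO.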

[2] = target: DNA topoisomerase 2-alpha (Homo sapiens) (UniProt P11388); assay: Inhibition of human recombinant topoisomerase 2alpha assessed as relaxation of supercoiled plasmid DNA pBR322 at 20 uM after 30 mins by ethidium bromide staining based agarose gel electrophoresis
Summary of the method: (§2)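 Human topo IIα (1 unit) and 100 ng supercoiled pBR322 incubated 30 min at 37 °C in 10 mM Tris-HCl pH 7.9, 50 mM NaCl, 5 mM MgCl2, 1 mM EDTA, 1 mM ATP, 15 µg/mL BSA. Stopped with 7 mM EDTA; 0.8% agarose in TAE, ethidium bromide stain, UV quantitation as % relaxation inhibition.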

[3] = target: DNA topoisomerase 2-alpha (Homo sapiens) (UniProt P11388); assay: Inhibition of human recombinant topoisomerase 2alpha using supercoiled pUC18 as substrate assessed as hydrolysis of ATP preincubated for 30 mins followed by ATP addition measured after 30 mins by malachite green phosphate based ELISA microplate reader analysis
[4] = target: DNA topoisomerase 2-alpha (Homo sapiens) (UniProt P11388); assay: Activity at human recombinant topoisomerase 2alpha using supercoiled plasmid pBR322 as substrate assessed as stabilization of enzyme-DNA cleavage upto 300 uM after 20 mins by ethidium bromide staining based agarose gel electrophoresis
Summary of the method: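 Cleavage complex: 125 ng supercoiled pBR322 preincubated 10 min with 3 units human topo IIα, then compound added, 20 min at 37 °C in 10 µL. Stopped with SDS, proteinase K digestion 30 min at 45 °C, heated 2 min at 70 °C. Run on 0.8% agarose with 0.5 µg/mL ethidium bromide in TAE; linear DNA band quantified by UV imaging.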

HCT-15 [5] = assay: Inhibition of human recombinant topoisomerase mediated DNA relaxation in human HCT15 nuclear lysate at 50 uM preincubated for 24 hrs followed by addition of pBR322 plasmid measured after 30 mins by ethidium bromide staining based agarose gel electrophoresis
Summary of the method: (§3)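 HCT15 cells treated 24 h with compound, harvested, nuclear lysates prepared and protein measured by Bradford. 100 µg nuclear protein plus 100 ng pBR322 in buffer with Tris-Cl pH 7.5, MgCl2, ATP, EDTA, DTT, KCl, BSA, 30 min at 37 °C. Analyzed on 0.9% agarose with ethidium bromide; lysate-free plasmid control.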

[6] = Antiproliferative activity against human BT474 cells after 72 hrs by CCK8 assay; assay type: functional, cell-based; settings: BT-474, 72 h; summary of the method: as §1
[7] = target: DNA topoisomerase 2-alpha (Homo sapiens) (UniProt P11388); assay: Competitive inhibition of human recombinant topoisomerase 2alpha at 5 to 250 uM using supercoiled plasmid pBR322 as substrate after 30 mins by ethidium bromide staining based agarose gel electrophoresis in presence of ATP
T47D = assay: Antiproliferative activity against human T47D cells after 72 hrs by CCK8 assay; assay type: functional, cell-based; summary of the method: as §1
[8] = target: DNA topoisomerase 2-alpha (Homo sapiens) (UniProt P11388); assay: Inhibition of human recombinant topoisomerase 2alpha assessed as relaxation of supercoiled plasmid DNA pBR322 at 100 uM after 30 mins by ethidium bromide staining based agarose gel electrophoresis; summary of the method: as §2
HCT-15 [9] = assay: Inhibition of human recombinant topoisomerase mediated DNA relaxation in human HCT15 nuclear lysate at 100 uM preincubated for 24 hrs followed by addition of pBR322 plasmid measured after 30 mins by ethidium bromide staining based agarose gel electrophoresis; summary of the method: as §3
[10] = target: T1, DNA topoisomerase 1 (Homo sapiens) (UniProt P11387); assay: Inhibition of human recombinant topoisomerase 1 assessed as relaxation of supercoiled plasmid DNA pBR322 at 100 uM after 30 mins by ethidium bromide staining based agarose gel electrophoresis
T1 sequence (whole entry): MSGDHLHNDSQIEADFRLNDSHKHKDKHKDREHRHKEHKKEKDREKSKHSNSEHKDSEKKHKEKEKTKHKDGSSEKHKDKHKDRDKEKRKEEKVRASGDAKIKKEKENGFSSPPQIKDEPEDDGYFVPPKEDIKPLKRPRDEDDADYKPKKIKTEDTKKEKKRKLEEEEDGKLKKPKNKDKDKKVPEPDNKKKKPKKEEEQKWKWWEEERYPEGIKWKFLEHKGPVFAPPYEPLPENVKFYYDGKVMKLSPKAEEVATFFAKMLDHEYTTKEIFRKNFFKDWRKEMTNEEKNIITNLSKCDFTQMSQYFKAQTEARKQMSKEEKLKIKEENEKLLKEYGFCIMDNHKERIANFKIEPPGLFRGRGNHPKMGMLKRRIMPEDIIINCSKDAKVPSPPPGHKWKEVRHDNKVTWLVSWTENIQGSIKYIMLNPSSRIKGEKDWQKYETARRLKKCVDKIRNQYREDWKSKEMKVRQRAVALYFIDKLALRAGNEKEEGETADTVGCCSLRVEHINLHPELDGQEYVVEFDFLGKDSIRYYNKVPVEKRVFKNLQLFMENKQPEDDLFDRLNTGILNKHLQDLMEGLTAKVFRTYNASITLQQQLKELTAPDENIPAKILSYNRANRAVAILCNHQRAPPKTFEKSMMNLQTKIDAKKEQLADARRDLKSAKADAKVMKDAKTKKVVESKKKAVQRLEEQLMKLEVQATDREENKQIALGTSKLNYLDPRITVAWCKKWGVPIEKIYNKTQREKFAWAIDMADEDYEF
Summary of the method: (§4)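 Recombinant human topo I (1 unit) with 100 ng supercoiled pBR322, 30 min at 37 °C in 10 mM Tris-HCl pH 7.9, 150 mM NaCl, 0.1% BSA, 1 mM spermidine, 5% glycerol. Stopped with sarcosyl buffer; 0.8% agarose, 60 V 1 h in TAE, ethidium bromide stain 30 min, UV densitometry of relaxation as % inhibition.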

[11] = target: DNA topoisomerase 2-alpha (Homo sapiens) (UniProt P11388); settings: 100 uM
[12] = target: T1, DNA topoisomerase 1 (Homo sapiens); assay: Inhibition of human recombinant topoisomerase 1 assessed as relaxation of supercoiled plasmid DNA pBR322 at 20 uM after 30 mins by ethidium bromide staining based agarose gel electrophoresis; summary of the method: as §4

Chain of DNA topoisomerase 2-alpha (Homo sapiens) (P11388 whole entry): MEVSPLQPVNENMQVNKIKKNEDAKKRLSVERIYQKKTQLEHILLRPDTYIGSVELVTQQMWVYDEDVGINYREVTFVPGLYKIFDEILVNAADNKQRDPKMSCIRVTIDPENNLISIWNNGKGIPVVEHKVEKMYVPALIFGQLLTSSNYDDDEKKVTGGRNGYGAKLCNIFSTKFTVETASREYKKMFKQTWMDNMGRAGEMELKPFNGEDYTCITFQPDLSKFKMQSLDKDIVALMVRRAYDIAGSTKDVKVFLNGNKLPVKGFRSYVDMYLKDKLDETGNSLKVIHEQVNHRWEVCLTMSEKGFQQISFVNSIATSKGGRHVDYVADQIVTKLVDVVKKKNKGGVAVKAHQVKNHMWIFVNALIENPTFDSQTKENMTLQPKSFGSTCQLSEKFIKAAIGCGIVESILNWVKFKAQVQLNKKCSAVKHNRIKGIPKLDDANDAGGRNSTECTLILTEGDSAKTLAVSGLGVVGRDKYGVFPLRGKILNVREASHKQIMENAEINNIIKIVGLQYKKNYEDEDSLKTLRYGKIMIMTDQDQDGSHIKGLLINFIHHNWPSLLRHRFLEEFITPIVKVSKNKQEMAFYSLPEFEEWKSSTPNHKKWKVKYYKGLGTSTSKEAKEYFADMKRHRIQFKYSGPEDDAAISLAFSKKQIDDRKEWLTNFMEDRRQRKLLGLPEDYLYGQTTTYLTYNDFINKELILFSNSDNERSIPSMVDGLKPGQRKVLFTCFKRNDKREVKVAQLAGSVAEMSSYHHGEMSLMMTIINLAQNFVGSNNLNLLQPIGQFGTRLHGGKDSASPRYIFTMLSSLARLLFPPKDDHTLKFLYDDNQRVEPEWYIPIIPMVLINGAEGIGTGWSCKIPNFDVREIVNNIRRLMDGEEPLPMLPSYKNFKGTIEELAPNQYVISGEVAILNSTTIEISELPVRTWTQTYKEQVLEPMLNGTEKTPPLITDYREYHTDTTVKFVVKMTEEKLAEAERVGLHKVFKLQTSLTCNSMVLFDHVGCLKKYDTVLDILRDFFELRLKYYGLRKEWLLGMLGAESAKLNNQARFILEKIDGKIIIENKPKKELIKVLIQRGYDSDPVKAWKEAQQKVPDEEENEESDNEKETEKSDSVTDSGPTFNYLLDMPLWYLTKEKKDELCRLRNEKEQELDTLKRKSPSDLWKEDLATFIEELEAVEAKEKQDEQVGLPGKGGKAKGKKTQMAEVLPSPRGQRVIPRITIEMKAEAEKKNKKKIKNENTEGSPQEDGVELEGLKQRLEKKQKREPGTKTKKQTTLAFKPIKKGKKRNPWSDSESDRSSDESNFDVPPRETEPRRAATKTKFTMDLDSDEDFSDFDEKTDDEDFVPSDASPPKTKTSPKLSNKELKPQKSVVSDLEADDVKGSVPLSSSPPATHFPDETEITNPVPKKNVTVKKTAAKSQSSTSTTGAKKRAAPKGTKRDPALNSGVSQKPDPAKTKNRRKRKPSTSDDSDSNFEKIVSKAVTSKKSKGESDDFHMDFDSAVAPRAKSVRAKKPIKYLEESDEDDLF

| Compound | inhibition [2] | inhibition [3] | Activity [4] | inhibition (HCT-15 [5]) | inhibition [7] | IC50 (T47D) | inhibition [8] | inhibition (HCT-15 [9]) | inhibition [10] | inhibition [11] | inhibition [12] | IC50 [1] | IC50 [6] |
| --- | --- | --- | --- | --- | --- | --- | --- | --- | --- | --- | --- | --- | --- |
| COc1cccc2c1C(=O)c1c(O)c3c(c(O)c1C2=O)C[C@@](O)(C(=O)CO)C[C@@H]3O[C@H]1C[C@H](N)[C@H](O)[C@H](C)O1 [DOXORUBICIN HYDROCHLORIDE] |  |  |  |  |  |  |  |  |  |  |  | 23 µM | 3.2 µM |
| COc1ccccc1C1=NN(C(=O)c2ccc([N+](=O)[O-])o2)C(c2ccc([N+](=O)[O-])cc2)C1 (configuration not stated) | 2.9% |  |  |  |  | > 50 µM | 92.6% |  | 0% |  |  | > 50 µM | > 50 µM |
| COc1ccc(C2CC(c3ccccc3)=NN2C(=O)c2ccco2)cc1 (configuration not stated) | 0% |  |  |  |  | 27.3 µM | 91.6% |  | 0% |  |  | 3.9 µM | > 50 µM |
| COc1ccc(C2=NN(C(=O)c3ccco3)C(c3ccco3)C2)cc1 (configuration not stated) | 0% |  |  |  |  | 7.5 µM | 94.1% |  | 0% |  |  | 4.3 µM | > 50 µM |
| CC[C@@]1(O)C(=O)OCc2c1cc1n(c2=O)Cc2cc3ccccc3nc2-1 [CAMPTOTHECIN] |  |  |  |  |  | 4.1 µM |  |  |  |  |  | 7.1 µM | 7 µM |
| COc1ccc(C2CC(c3ccccc3)=NN2C(=O)c2ccncc2)cc1 (configuration not stated) | 0% |  |  |  |  | > 50 µM | 92.5% |  | 0% |  |  | 10.4 µM | > 50 µM |

The next lines start with results.

| inhibition [2] | inhibition [3] | Activity [4] | inhibition (HCT-15 [5]) | inhibition [7] | IC50 (T47D) | inhibition [8] | inhibition (HCT-15 [9]) | inhibition [10] | inhibition [11] | inhibition [12] | Compound | IC50 [1] | IC50 [6] |
| --- | --- | --- | --- | --- | --- | --- | --- | --- | --- | --- | --- | --- | --- |
| 0% | Dose-dependent effect | inactive | 78% | Active | 6.6 µM | 89.7% | 85.4% | 0% |  |  | COc1ccc(C2CC(c3ccc(Cl)cc3)=NN2C(=O)c2nc3ccccc3s2)cc1 (configuration not stated) | 4.1 µM | 7.2 µM |
| 0% |  |  |  |  | > 50 µM | 91.2% |  | 0% |  |  | COc1ccc(C2CC(c3ccccc3)=NN2C(=O)c2nc3ccccc3s2)cc1 (configuration not stated) | 1.9 µM | 6.3 µM |
| 0% |  |  |  |  | 7.9 µM | 76% |  | 0% |  |  | O=C(c1ccncc1)N1N=C(c2ccc(Cl)cc2)CC1c1ccco1 (configuration not stated) | 3.1 µM | 6.5 µM |
| 0% |  |  |  |  | > 50 µM | 92.8% |  | 0% |  |  | COc1ccccc1C1=NN(C(=O)c2ccncc2)C(c2ccc([N+](=O)[O-])cc2)C1 (configuration not stated) | 2.6 µM | 7.2 µM |
|  | Dose-dependent effect |  | 36% |  | 6.4 µM | 95.9% |  |  | inactive |  | COc1cc([C@@H]2c3cc4c(cc3[C@@H](O[C@@H]3O[C@@H]5CO[C@@H](C)O[C@H]5[C@H](O)[C@H]3O)[C@H]3COC(=O)[C@H]23)OCO4)cc(OC)c1O [ETOPOSIDE] | 6.9 µM | 6.6 µM |
| 1.3% |  |  |  |  | > 50 µM | 93.1% |  | 96.8% |  | 4% | O=C(c1ccco1)N1N=C(c2ccc(Cl)cc2)CC1c1ccco1 (configuration not stated) | > 50 µM | > 50 µM |
